This note sets out measurements from ChEMBL document CHEMBL2331153, “Structural investigation and biological activity of sesquiterpene lactones from the traditional Chinese herb Inula racemosa” (J Nat Prod, 2013).

Values after ≈ are worked out from the molar mass of the structure shown. Active and inactive are the calls of the source. The calls are words filed in the database; no cut-off is given here.

What all share (format): functional, cell-based
One test relates to HepG2. Kind of test: Antiproliferative activity against human HepG2 cells assessed as inhibition of cell proliferation after 72 hrs by CCK8 assay. The conditions noted are these: HepG2, 72 h. The essentials:
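HepG2 cells maintained in DMEM with 10% FBS and penicillin/streptomycin at 37 °C, 5% CO2. After overnight adherence, compound exposure lasted 72 h. Viable cells detected with CCK-8 (2 h incubation) by absorbance at 450 nm. Positive control was mitomycin. Assays in duplicate.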

Another test deals with HT-1080. Kind of test: Antiproliferative activity against human HT1080 cells assessed as inhibition of cell proliferation after 72 hrs by CCK8 assay. The conditions noted are these: HT-1080, 72 h. In outline: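 HT1080 fibrosarcoma cells cultured in alpha-MEM with 10% FBS and penicillin/streptomycin, 37 °C, 5% CO2. Seeded, allowed to adhere overnight, then incubated with compound for 72 h. CCK-8 added for 2 h, then A450 read. Mitomycin was the positive control. Duplicate experiments.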
Background: Tetrazolium dyes change colour on reduction, which living cells bring about.

For a further test, the system named is A549. The experiment in a line: Antiproliferative activity against human A549 cells assessed as inhibition of cell proliferation after 72 hrs by CCK8 assay. Particulars: A549, 72 h. The essentials:
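A549 cells grown in RPMI 1640 with 10% FBS and penicillin/streptomycin at 37 °C, 5% CO2. Cells adhered overnight, then treated with compound for 72 h. CCK-8 added for 2 h at 37 °C, absorbance read at 450 nm. Mitomycin served as positive control. Run in duplicate.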

Test [1] has as its system HUVEC. Kind of test: Antiangiogenic activity against human HUVEC assessed as inhibition of endothelial cell tube formation at 1 ug/ml after 22 hrs by Matrigel assay. The essentials: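 HUVECs (passages 2–6) seeded at 25 000 cells/well onto a Matrigel layer and exposed to compound for 22 h; images taken 22 h after plating at ×40. Capillary tube formation scored as total length of capillary structures in two representative fields per experiment. Colchicine served as positive control.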

The subject of test [2] is HUVEC. The experiment in a line: Antiproliferative activity against human HUVEC assessed as inhibition of cell proliferation after 72 hrs by CCK8 assay. In outline: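 HUVECs at passages 2–6 grown in endothelial cell medium with 0.03 mg/mL endothelial cell growth supplement, 10% FBS, 0.1 mg/mL heparin and penicillin/streptomycin. Cells adhered overnight, then compound added for 72 h at 37 °C, 5% CO2. CCK-8 added for 2 h and absorbance read at 450 nm. Mitomycin positive control; duplicates.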

As for `C=C1C(=O)O[C@@H]2C[C@@]3(C)CCC[C@H](C)[C@]3(O)C[C@H]12` [RACEMOSALACTONE A], the values for the IC50 in the test on HepG2, with HT-1080 and in the test on A549 were 2.76 µg/mL (≈ 11 µM), 1.88 µg/mL (≈ 7.51 µM) and 1.51 µg/mL (≈ 6.03 µM), respectively.
For `C[C@@H]1CCC[C@]2(C)C[C@@H]3OC(=O)C(CO)=C3C=C12` [MACROPHYLLILACTONE E], in that order: 31.2 µg/mL (≈ 126 µM), 28.5 µg/mL (≈ 115 µM) and 16.2 µg/mL (≈ 65.3 µM).
Turning to `C=C1C(=O)O[C@@H]2C[C@@]3(C)CCC[C@H](C)[C@@]34O[C@H]4[C@H]12`, the IC50 in the test on HepG2 was determined as 2.73 µg/mL (≈ 11 µM); in the test on HT-1080, 1.32 µg/mL (≈ 5.32 µM); in the test with A549, 1.59 µg/mL (≈ 6.4 µM).
For `C[C@H]1C(=O)O[C@@H]2CC3=C[C@@H](O)C[C@H](C)[C@@]3(C)C[C@@H]21` [RACEMOSALACTONE E], in that order: above 50 µg/mL, above 50 µg/mL and 38.6 µg/mL (≈ 154 µM).
For `C=C1C[C@H](O)C[C@]2(C)C[C@H]3OC(=O)[C@H](C)[C@H]3C[C@@H]12`, in that order: above 50 µg/mL, above 50 µg/mL and above 50 µg/mL.
As for `C=C1C(=O)O[C@@H]2C[C@@]3(C)CCCC(=C)[C@]3(O)C[C@H]12` [TELEKIN], the IC50 with HepG2 amounted to 8.14 µg/mL (≈ 32.8 µM); with HT-1080, 3.5 µg/mL (≈ 14.1 µM); in the test with A549 it was 4.27 µg/mL (≈ 17.2 µM).
For `C[C@@H]1C(=O)O[C@@H]2C[C@@]3(C)CCC[C@H](C)C3=C[C@]12O` [RACEMOSALACTONE C], in that order: above 50 µg/mL, above 50 µg/mL and 27.8 µg/mL (≈ 111 µM).
For `C[C@@H]1C(=O)O[C@@H]2C[C@@]3(C)CCC[C@H](C)C3=C[C@H]12`, in that order: above 50 µg/mL, above 50 µg/mL and 24.8 µg/mL (≈ 106 µM).
For `C=C1C[C@H](O)C[C@]2(C)C[C@H]3OC(=O)[C@@H](C)[C@H]3C[C@@H]12`, in that order: above 50 µg/mL, above 50 µg/mL and above 50 µg/mL.
On to `C[C@@H]1C2=C[C@H]3[C@@H](C[C@@]2(C)CC[C@@H]1O)OC(=O)[C@@H]3C`, for which the IC50 in the test with HepG2, in the test with HT-1080 and in the test with A549 was above 50 µg/mL throughout.
For `C[C@@H]1C2=C[C@H]3[C@@H](C[C@@]2(C)CC[C@@H]1O)OC(=O)[C@@]3(O)CCl` [RACEMOSALACTONE B], the IC50 was above 50 µg/mL with HepG2, above 50 µg/mL in the test on HT-1080 and 37.3 µg/mL (≈ 124 µM) in the test on A549.
Regarding `C=C1C(=O)O[C@@H]2C[C@@]3(C)CCCC(C)=C3C[C@H]12` [ALLOALANTOLACTONE], the IC50 came to 3.57 µg/mL (≈ 15.4 µM) with HepG2, 3.87 µg/mL (≈ 16.7 µM) in the test with HT-1080 and 2.67 µg/mL (≈ 11.5 µM) with A549.
On to `C=C1C(=O)O[C@@H]2C[C@@]3(C)CCC[C@H](C)C3=C[C@H]12` [HELENINE], for which the inhibition entry with HUVEC [1] was “Active”. The IC50 in the test with HUVEC [2] turned out to be 2.4 µg/mL (≈ 10.3 µM); in the test on HepG2, 1.3 µg/mL (≈ 5.6 µM); in the test on HT-1080, 0.696 µg/mL (≈ 3 µM); with A549, 0.55 µg/mL (≈ 2.37 µM).
Take `C=C1C(=O)O[C@@H]2C[C@@]3(C)CCCC(=C)[C@@H]3C[C@H]12` [ISOALANTOLACTONE]: in the test on HUVEC [1], the inhibition entry was “Active”. In addition, the IC50 is 2.5 µg/mL (≈ 10.8 µM) in the test on HUVEC [2], 1.77 µg/mL (≈ 7.62 µM) with HepG2, 0.795 µg/mL (≈ 3.42 µM) with HT-1080 and 0.38 µg/mL (≈ 1.64 µM) in the test on A549.
As for `CO[C@@]12[C@H](COC(N)=O)C3=C(C(=O)C(C)=C(N)C3=O)N1C[C@@H]1N[C@@H]12` [MITOMYCIN], the IC50 in the test with HepG2 worked out at 0.14 µg/mL (≈ 0.419 µM); in the test on HT-1080, 0.15 µg/mL (≈ 0.449 µM); in the test on A549 it was 0.54 µg/mL (≈ 1.62 µM).
For `C=C1CCC[C@]2(C)C[C@H]3OC(=O)[C@@H](C)[C@H]3C[C@@H]12` [DIHYDROISOALANTOLACTONE], in that order: above 50 µg/mL, above 50 µg/mL and above 50 µg/mL.
For `CC1=C2C[C@@H]3[C@H](C)C(=O)O[C@@H]3C[C@@]2(C)CCC1=O`, in that order: above 50 µg/mL, above 50 µg/mL and 22.5 µg/mL (≈ 90.8 µM).
For `C[C@@H]1C(=O)O[C@@H]2C[C@@]3(C)C[C@@H](O)C[C@H](C)C3=C[C@H]12`, in that order: 26.1 µg/mL (≈ 104 µM), 20.1 µg/mL (≈ 80.3 µM) and 24.8 µg/mL (≈ 99.1 µM).
Regarding `C=C1C(=O)O[C@@H]2C[C@@]3(C)CC[C@@H](O)C(=C)[C@@H]3C[C@H]12` [ISOTELEKIN], the figures for the 50% inhibitory concentration (IC50) in the test with HepG2, in the test with HT-1080 and in the test on A549 were 4.19 µg/mL (≈ 16.9 µM), 2.44 µg/mL (≈ 9.83 µM) and 1.47 µg/mL (≈ 5.92 µM), respectively.
For `C=C1C(=O)O[C@@H]2C[C@@]3(C)CCC[C@]4(CO4)[C@@H]3C[C@H]12`, in that order: 3.78 µg/mL (≈ 15.2 µM), 3.51 µg/mL (≈ 14.1 µM) and 2.65 µg/mL (≈ 10.7 µM).
As for `C[C@@H]1C(=O)O[C@@H]2C[C@@]3(C)CCC[C@H](C)[C@@]34O[C@H]4[C@H]12` [DIHYDROEPOXYALANTOLACTONE], the IC50 is 25.3 µg/mL (≈ 101 µM) in the test with HepG2, 17.4 µg/mL (≈ 69.5 µM) in the test on HT-1080 and 16.2 µg/mL (≈ 64.8 µM) in the test on A549.
For `C=C1C[C@H](O)C[C@]2(C)C[C@H]3OC(=O)[C@](C)(O)[C@H]3C[C@@H]12` [RACEMOSALACTONE D], in that order: above 50 µg/mL, above 50 µg/mL and above 50 µg/mL.
For `C[C@@H]1C(=O)O[C@@H]2C[C@@]3(C)CCC[C@]4(CO4)[C@@H]3C[C@H]12`, in that order: above 50 µg/mL, above 50 µg/mL and above 50 µg/mL.
For `C[C@H]1CCC[C@]2(C)C[C@H]3OC(=O)[C@](C)(O)[C@H]3C=C12`, in that order: above 50 µg/mL, above 50 µg/mL and above 50 µg/mL.

What is called IC50 is the midpoint of a concentration-inhibition curve.
